Measured values: paper PMC8341375 (RSC Chemical Biology, 2021)
Each block holds one molecule with its values, some of them ahead of it.

How the values were obtained:
CYP19 = target: T1, CYP19 (Homo sapiens, UniProt P11511); assay: AR11 and AR13 steady-state kinetics assay; assay type: biochemical; details: nonlinear regression, no inhibitor
T1 sequence (P11511 1-503): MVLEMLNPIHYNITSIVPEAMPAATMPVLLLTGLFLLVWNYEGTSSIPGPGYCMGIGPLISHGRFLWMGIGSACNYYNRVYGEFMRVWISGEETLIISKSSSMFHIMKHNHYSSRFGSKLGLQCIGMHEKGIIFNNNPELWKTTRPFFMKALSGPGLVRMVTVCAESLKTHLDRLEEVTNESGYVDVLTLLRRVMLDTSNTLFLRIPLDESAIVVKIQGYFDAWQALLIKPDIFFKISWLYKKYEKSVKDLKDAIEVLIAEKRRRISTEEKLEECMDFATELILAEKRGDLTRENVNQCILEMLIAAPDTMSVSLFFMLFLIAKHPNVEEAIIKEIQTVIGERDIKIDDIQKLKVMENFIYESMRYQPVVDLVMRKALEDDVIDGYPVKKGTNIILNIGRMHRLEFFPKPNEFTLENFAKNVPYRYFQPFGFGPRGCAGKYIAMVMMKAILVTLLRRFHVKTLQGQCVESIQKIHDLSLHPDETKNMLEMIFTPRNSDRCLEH

aromatase (CYP19) [1] = target: T2, aromatase (CYP19) (Homo sapiens, UniProt P11511); assay: CYP19/MFC aromatase inhibition assay; assay type: biochemical; details: for Fractional activity at saturation / Hill slope: dose-response fit, 7.5 nM P450, 25 μM MFC; for Hill slope: AR19 fixed to 1
T2 sequence (P11511 1-503): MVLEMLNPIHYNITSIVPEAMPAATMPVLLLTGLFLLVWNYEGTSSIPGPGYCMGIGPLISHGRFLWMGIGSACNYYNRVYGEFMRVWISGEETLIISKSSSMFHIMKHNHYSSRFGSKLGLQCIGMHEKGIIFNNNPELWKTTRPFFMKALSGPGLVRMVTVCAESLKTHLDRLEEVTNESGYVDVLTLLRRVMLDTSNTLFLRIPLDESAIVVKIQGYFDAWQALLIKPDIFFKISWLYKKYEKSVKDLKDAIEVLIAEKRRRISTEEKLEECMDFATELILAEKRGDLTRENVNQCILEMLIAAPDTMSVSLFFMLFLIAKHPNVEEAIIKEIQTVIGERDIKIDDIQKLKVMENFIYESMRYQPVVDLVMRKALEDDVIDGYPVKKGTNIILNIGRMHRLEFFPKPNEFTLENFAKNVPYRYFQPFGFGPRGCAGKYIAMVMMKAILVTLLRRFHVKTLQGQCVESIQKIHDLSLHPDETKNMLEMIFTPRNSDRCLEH

recombinant CYP19 = assay: Soret shifts by absorption spectroscopy; assay type: binding; details: titration of up to 100 μM, 2 μM ASD
Method in brief: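 Purified recombinant CYP19 (from codon-optimized CYP19A1 cDNA in pCW) at 2–3 μM in 100 mM potassium phosphate, pH 7.4. Test compound titrated (6–36 μM, then 100 μM) with ACN kept ≤3%, with or without 2 μM androstenedione. UV-Vis absorption scans after 10 min at 25 °C. Adducts were dithionite-reduced and exposed to CO in some runs.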

aromatase (CYP19) [2] = target: T2, aromatase (CYP19); details: noncompetitive AI; cited from earlier work
[3] = substrate: COc1ccc2c(C(F)(F)F)cc(=O)oc2c1; assay: AR11 and AR13 steady-state kinetics assay; assay type: biochemical; details: other: nonlinear regression, no inhibitor; pH 7.4; 37.0 °C

substrate Vmax (CYP19): 0.731 pmol HFC min^−1 pmol^−1 P450
Molecule: COc1ccc2c(C(F)(F)F)cc(=O)oc2c1 [MFC, 7-methoxy-4-(trifluoromethyl)coumarin]

IC50 (aromatase (CYP19) [1]; IC50, 7.5 nM P450, 25 μM MFC, 4-parameter logistic model (AR19: 3-parameter, Hill 1), ± SEM): 30.9 ± 3.1 µM
Fractional activity at saturation (aromatase (CYP19) [1]): 0.02 ± 0.02
Hill slope (aromatase (CYP19) [1]): 2.27 ± 0.41
Hill slope (aromatase (CYP19) [1]; listed as endoxifen): 2
Molecule: CC/C(=C(\c1ccc(O)cc1)c1ccc(OCCNC)cc1)c1ccccc1 [Endoxifen, endoxifen]
Soret peak shift from 395 nm in the CYP19 ASD-bound state (recombinant CYP19): did not induce a Soret peak shift
Ki (aromatase (CYP19) [2]): 4 µM

Fractional activity at saturation (aromatase (CYP19) [1]): 0.03 ± 0.01
Hill slope (aromatase (CYP19) [1]): 1.12 ± 0.07
Molecule: CC(=O)N1CCN(c2ccc(OCC3COC(Cn4ccnc4)(c4ccc(Cl)cc4Cl)O3)cc2)CC1 (stereo not shown) [Ketoconazole, ketoconazole]

B1: CYP19 (Homo sapiens) (protein)
chain: MVLEMLNPIHYNITSIVPEAMPAATMPVLLLTGLFLLVWNYEGTSSIPGPGYCMGIGPLISHGRFLWMGIGSACNYYNRVYGEFMRVWISGEETLIISKSSSMFHIMKHNHYSSRFGSKLGLQCIGMHEKGIIFNNNPELWKTTRPFFMKALSGPGLVRMVTVCAESLKTHLDRLEEVTNESGYVDVLTLLRRVMLDTSNTLFLRIPLDESAIVVKIQGYFDAWQALLIKPDIFFKISWLYKKYEKSVKDLKDAIEVLIAEKRRRISTEEKLEECMDFATELILAEKRGDLTRENVNQCILEMLIAAPDTMSVSLFFMLFLIAKHPNVEEAIIKEIQTVIGERDIKIDDIQKLKVMENFIYESMRYQPVVDLVMRKALEDDVIDGYPVKKGTNIILNIGRMHRLEFFPKPNEFTLENFAKNVPYRYFQPFGFGPRGCAGKYIAMVMMKAILVTLLRRFHVKTLQGQCVESIQKIHDLSLHPDETKNMLEMIFTPRNSDRCLEH
Km [3]: 28.48 µM
